{"source": "ChEMBL document CHEMBL3784976", "about": "(J Med Chem, 2016)", "key": {"[1]": {"biological_target": "D(1A) dopamine receptor (Homo sapiens) (UniProt P21728)", "sequence (P21728 whole entry)": "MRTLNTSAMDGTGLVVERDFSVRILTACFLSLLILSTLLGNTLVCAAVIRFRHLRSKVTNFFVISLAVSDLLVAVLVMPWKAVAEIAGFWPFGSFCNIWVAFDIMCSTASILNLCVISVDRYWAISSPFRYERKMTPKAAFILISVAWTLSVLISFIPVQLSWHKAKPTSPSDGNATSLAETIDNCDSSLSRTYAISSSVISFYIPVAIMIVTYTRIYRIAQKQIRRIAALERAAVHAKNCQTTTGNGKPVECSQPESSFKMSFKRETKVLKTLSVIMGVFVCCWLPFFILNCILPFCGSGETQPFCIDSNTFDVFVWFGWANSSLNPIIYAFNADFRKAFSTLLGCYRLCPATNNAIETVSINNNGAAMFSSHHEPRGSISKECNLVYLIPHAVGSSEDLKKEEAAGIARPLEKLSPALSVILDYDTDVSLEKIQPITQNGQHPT", "test": "Displacement of [3H]SCH-23390 from human recombinant dopamine D1 receptor expressed in CHO cells assessed as remaining radioligand binding at 10 uM after 60 mins by scintillation counting method relative to control", "type": "cell-based"}, "Rattus norvegicus [2]": {"tested_on": "Rattus norvegicus", "test": "Antinociceptive activity in po dosed Harlan Sprague-Dawley rat assessed as inhibition of AITC-induced paw flinches pretreated for 1 hr followed by AITC injection measured for 1 min post injection", "type": "functional, organism-based", "outline": "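Rats were dosed orally with vehicle (2% HPMC/1% Tween-80) or antagonist at 1, 3, 10 or 30 mg/kg. After 1 h, 0.1% AITC was injected into the left ventral hind paw. Flinching was recorded over the first minute post-injection. Unbound plasma concentrations were measured at 1 h (n = 8 per dose).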"}, "[3]": {"biological_target": "Muscarinic acetylcholine receptor M4 (Homo sapiens) (UniProt P08173)", "sequence (P08173 whole entry)": "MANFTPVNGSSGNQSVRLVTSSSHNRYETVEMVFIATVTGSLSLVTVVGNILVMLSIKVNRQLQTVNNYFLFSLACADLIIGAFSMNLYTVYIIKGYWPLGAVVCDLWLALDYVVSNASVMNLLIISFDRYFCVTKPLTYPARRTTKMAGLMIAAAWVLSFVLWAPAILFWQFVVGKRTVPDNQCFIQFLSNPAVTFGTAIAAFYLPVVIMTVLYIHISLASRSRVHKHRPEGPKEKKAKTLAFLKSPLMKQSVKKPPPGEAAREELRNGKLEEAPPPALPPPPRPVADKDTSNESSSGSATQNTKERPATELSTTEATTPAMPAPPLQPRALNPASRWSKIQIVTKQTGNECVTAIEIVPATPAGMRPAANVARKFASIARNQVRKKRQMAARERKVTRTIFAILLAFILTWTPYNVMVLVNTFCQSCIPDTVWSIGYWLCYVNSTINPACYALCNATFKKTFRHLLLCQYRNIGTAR", "test": "Displacement of [3H]4-DAMP from human recombinant muscarinic M4 receptor expressed in CHO cells assessed as remaining radioligand binding at 10 uM after 60 mins by scintillation counting method relative to control", "type": "cell-based"}, "Rattus norvegicus [4]": {"organism": "Rattus norvegicus", "test": "Displacement of [3H]diltiazem from L-type calcium channel diltiazem binding site in rat cerebral cortex assessed as remaining radioligand binding at 10 uM after 120 mins by scintillation counting method relative to control", "type": "tissue-based"}, "[5]": {"test": "AUC (infinity) in rat at 30 mg/kg, po", "type": "ADME, organism-based", "design": "dose 30 mg/kg, time infinity, route oral", "settings": "in vivo", "outline": "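Rat oral PK at 30 mg/kg (10 mg/kg for one analogue) in 1% Tween 80/2% HPMC/97% water with methanesulfonic acid, pH 2.2.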"}, "[6]": {"biological_target": "C-X-C chemokine receptor type 2 (Homo sapiens) (UniProt P25025)", "sequence (P25025 whole entry)": "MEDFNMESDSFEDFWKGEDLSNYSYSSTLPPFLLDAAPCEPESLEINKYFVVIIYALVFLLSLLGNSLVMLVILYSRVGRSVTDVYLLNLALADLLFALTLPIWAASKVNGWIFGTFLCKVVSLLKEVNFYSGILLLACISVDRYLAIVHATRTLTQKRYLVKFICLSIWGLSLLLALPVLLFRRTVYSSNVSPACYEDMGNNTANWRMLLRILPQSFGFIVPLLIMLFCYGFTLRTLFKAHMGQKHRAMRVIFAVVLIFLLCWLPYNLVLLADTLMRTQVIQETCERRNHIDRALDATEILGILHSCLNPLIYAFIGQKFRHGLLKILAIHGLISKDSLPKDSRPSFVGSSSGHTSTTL", "test": "Displacement of [125I]IL-8 from human recombinant CXCR2 expressed in HEK293 cells assessed as remaining radioligand binding at 10 uM after 60 mins by scintillation counting method relative to control", "type": "cell-based"}, "[7]": {"test": "Half life in rat at 30 mg/kg, po", "type": "ADME, organism-based", "settings": "in vivo", "outline": "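Rats dosed orally at 30 mg/kg, or 10 mg/kg for one analogue, in 1% Tween 80/2% HPMC/97% water with methanesulfonic acid, pH 2.2.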"}, "[8]": {"biological_target": "D(3) dopamine receptor (Homo sapiens) (UniProt P35462)", "sequence (P35462 whole entry)": "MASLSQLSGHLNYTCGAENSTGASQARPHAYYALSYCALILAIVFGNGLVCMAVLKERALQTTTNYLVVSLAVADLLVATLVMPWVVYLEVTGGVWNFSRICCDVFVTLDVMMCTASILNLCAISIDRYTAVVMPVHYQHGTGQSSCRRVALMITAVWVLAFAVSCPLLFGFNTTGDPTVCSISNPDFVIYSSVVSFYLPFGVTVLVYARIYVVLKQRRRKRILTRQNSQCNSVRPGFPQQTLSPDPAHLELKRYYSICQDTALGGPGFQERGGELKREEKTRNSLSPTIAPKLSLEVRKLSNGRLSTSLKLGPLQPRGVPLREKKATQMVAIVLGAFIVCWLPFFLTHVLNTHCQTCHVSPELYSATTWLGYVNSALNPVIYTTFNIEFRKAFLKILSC", "test": "Displacement of [3H]methyl-spiperone from human recombinant dopamine D3 receptor expressed in CHO cells assessed as remaining radioligand binding at 10 uM after 60 mins by scintillation counting method relative to control", "type": "cell-based"}, "[9]": {"biological_target": "Cannabinoid receptor 1 (Homo sapiens) (UniProt P21554)", "sequence (P21554 whole entry)": "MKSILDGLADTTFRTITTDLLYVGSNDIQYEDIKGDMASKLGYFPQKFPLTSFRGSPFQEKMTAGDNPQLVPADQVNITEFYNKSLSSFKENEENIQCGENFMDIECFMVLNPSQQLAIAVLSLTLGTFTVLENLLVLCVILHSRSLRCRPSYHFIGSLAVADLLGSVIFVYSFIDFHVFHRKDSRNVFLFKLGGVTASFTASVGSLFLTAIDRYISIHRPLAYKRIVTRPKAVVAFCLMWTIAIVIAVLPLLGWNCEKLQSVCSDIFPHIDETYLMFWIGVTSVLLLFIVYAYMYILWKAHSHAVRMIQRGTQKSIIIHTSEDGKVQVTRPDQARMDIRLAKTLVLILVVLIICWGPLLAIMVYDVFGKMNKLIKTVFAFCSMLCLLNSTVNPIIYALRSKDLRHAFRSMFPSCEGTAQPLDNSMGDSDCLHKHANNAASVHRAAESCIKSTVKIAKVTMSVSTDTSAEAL", "test": "Displacement of [3H]CP-55940 from human recombinant CB1 receptor expressed in CHO cells assessed as remaining radioligand binding at 10 uM after 120 mins by scintillation counting method relative to control", "type": "cell-based"}, "[10]": {"test": "Ratio of unbound plasma concentration in Harlan Sprague-Dawley rat model of AITC-induced flinching at 1 mg/kg, po to IC50 for rat TRPA1 expressed in tetracycline-inducible T-REx expression system transfected CHO cells by 45Ca2+ uptake assay", "type": "ADME, organism-based", "settings": "in vivo", "outline": "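Rats dosed orally at 1, 3, 10 or 30 mg/kg in 2% HPMC/1% Tween-80 vehicle. After 1 h, unbound plasma concentration measured (n = 8 per dose), intraplantar AITC (0.1%) given and flinching scored over the first minute. Unbound concentration divided by in vitro rat TRPA1 45Ca2+ IC50.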"}}}
{"compound": "Cn1cnc2ncn(Cc3nc(CCc4ccc(Cl)cc4)no3)c(=O)c21", "values": [{"measurement": "Activity", "setting": "[1]", "value": "> 77", "unit": "%"}, {"measurement": "inhibition", "setting": "Rattus norvegicus [2]", "value": "Dose-dependent effect"}, {"measurement": "Activity", "setting": "[3]", "value": "> 77", "unit": "%"}, {"measurement": "Activity", "setting": "Rattus norvegicus [4]", "value": "> 77", "unit": "%"}, {"measurement": "AUC(0-inf)", "setting": "[5]", "value": 19.8, "unit": "µM·h"}, {"measurement": "Activity", "setting": "[6]", "value": "> 77", "unit": "%"}, {"measurement": "half-life", "setting": "[7]", "value": 2.8, "unit": "h"}, {"measurement": "Activity", "setting": "[8]", "value": "> 77", "unit": "%"}, {"measurement": "Activity", "setting": "[9]", "value": "> 77", "unit": "%"}, {"measurement": "Ratio", "setting": "[10]", "value": 0.72}]}
